According to ChEMBL document CHEMBL3045648, “Proapoptotic effects of novel pentabromobenzylisothioureas in human leukemia cell lines” (2012):
Activity calls are given as the source filed them. The calls are words filed in the database; no cut-off is given here.

Key:
[1] = tested on: K562; test: Induction of cell cycle arrest in Homo sapiens (human) K562 cells assessed as decrease in G2/M phase cells after 48 hr by PI-staining based flow cytometric analysis; assay type: functional
Procedure, shortened: (§1)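 Cells treated 48 h with DMSO solvent controls, washed in cold PBS and fixed in 70% ethanol at −20°C for at least 24 h. Stained 30 min in the dark at room temperature with 50 μg/ml PI and 100 μg/ml RNase in PBS/0.1% Triton X-100. DNA content measured by flow cytometry and phase percentages modelled; mean ± SD, n ≥ 4.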

[2] = tested on: K562; test: Induction of cell cycle arrest in Homo sapiens (human) K562 cells assessed as cells accumulation of G1/S phase cells after 48 hr by PI-staining based flow cytometric analysis; assay type: functional; procedure, shortened: as §1
[3] = tested on: K562; test: Induction of cell cycle arrest in Homo sapiens (human) K562 cells assessed as accumulation of G1 phase cells after 48 hr by PI-staining based flow cytometric analysis; assay type: functional; procedure, shortened: as §1
[4] = tested on: HL-60; test: Induction of cell cycle arrest in Homo sapiens (human) HL60 cells assessed as decrease in G2/M phase cells after 48 hr by PI-staining based flow cytometric analysis; assay type: functional; procedure, shortened: as §1
[5] = tested on: HL-60; test: Induction of cell cycle arrest in Homo sapiens (human) HL60 cells assessed as cells accumulation of G1/S phase cells after 48 hr by PI-staining based flow cytometric analysis; assay type: functional; procedure, shortened: as §1
[6] = tested on: HL-60; test: Induction of cell cycle arrest in Homo sapiens (human) HL60 cells assessed as accumulation of G1 phase cells after 48 hr by PI-staining based flow cytometric analysis; assay type: functional; procedure, shortened: as §1
[7] = tested on: K562; test: Induction of apoptosis in Homo sapiens (human) K562 cells assessed as mitochondrial membrane depolarization at 10 uM after 48 hr by JC-1 staining based flow cytometric analysis (reference value: 6.1 +/- 0.9%); assay type: functional
[8] = tested on: HL-60; test: Induction of apoptosis in Homo sapiens (human) HL60 cells assessed as mitochondrial membrane depolarization at 5 uM after 48 hr by JC-1 staining based flow cytometric analysis (reference value: 7.7 +/- 2.4%); assay type: functional
[9] = tested on: K562; test: Induction of apoptosis in Homo sapiens (human) K562 cells from 24 to 48 hr by annexinV/PI-staining based flow cytometric analysis; assay type: functional, cell-based
Procedure, shortened: (§2)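 Cells seeded at 2.5 × 10^5 cells/ml in RPMI-1640/10% FBS, treated 24 or 48 h, DMSO solvent controls. Rinsed twice in cold PBS and resuspended at 2 × 10^6 cells/ml in binding buffer. Labelled with annexin V-FITC and PI for 15 min at room temperature in the dark. Flow cytometry within 1 h; mean ± SD, n ≥ 4.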

[10] = tested on: HL-60; test: Induction of apoptosis in Homo sapiens (human) HL60 cells from 24 to 48 hr by annexinV/PI-staining based flow cytometric analysis; assay type: functional, cell-based; procedure, shortened: as §2
[11] = tested on: K562; test: Induction of apoptosis in Homo sapiens (human) K562 cells at 10 to 20 uM by annexinV/PI-staining based flow cytometric analysis; assay type: functional, cell-based; settings: TDE = time-dependent effect; procedure, shortened: as §2
[12] = tested on: HL-60; test: Induction of apoptosis in Homo sapiens (human) HL60 cells at 5 to 8 uM by annexinV/PI-staining based flow cytometric analysis; assay type: functional, cell-based; settings: TDE = time-dependent effect; procedure, shortened: as §2
[13] = tested on: K562; test: Induction of cell cycle arrest in Homo sapiens (human) K562 cells assessed as G2/M phase cells at 10 uM after 48 hr by PI-staining based flow cytometric analysis (reference value: 19.1 +/- 3.9%); assay type: functional; procedure, shortened: as §1
[14] = tested on: K562; test: Induction of cell cycle arrest in Homo sapiens (human) K562 cells assessed as S phase cells at 10 uM after 48 hr by PI-staining based flow cytometric analysis (reference value: 43.3 +/- 3.4%); assay type: functional; procedure, shortened: as §1
[15] = tested on: K562; test: Induction of cell cycle arrest in Homo sapiens (human) K562 cells assessed as G1 phase cells at 10 uM after 48 hr by PI-staining based flow cytometric analysis (reference value: 37.6 +/- 3.2 %); assay type: functional; procedure, shortened: as §1
[16] = tested on: HL-60; test: Induction of apoptosis in Homo sapiens (human) HL60 cells assessed as PARP cleavage at 8 uM after 48 hr by FITC conjugated antiPARP-staining based flow cytometric analysis; assay type: functional, cell-based
Procedure, shortened: (§3)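 Cells in RPMI-1640 with 10% heat-inactivated FBS, seeded at 2.5 × 10^5 cells/ml and treated from DMSO solution. Controls got the same solvent volume. Harvested 48 h post-treatment and washed twice in PBS. Stained with FITC anti-PARP antibody specific for the 85 kDa cleaved fragment. Flow cytometry reported fluorescence intensity, with negative (M1) and positive (M2) gates.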

[17] = tested on: HL-60; test: Induction of apoptosis in Homo sapiens (human) HL60 cells assessed as apoptotic nuclei at 8 uM after 48 hr by DAPI/sulforhodamine 101-stainihng based fluorescence micrscopic analysis; assay type: functional, cell-based
Procedure, shortened: (§4)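 Exponentially growing cells seeded at 2.5 × 10^5 cells/ml, exposed 48 h, DMSO solvent controls. Washed in cold PBS and fixed in 70% ethanol at −20°C for at least 24 h. Stained with 1.0 μg/ml DAPI plus 20 μg/ml sulforhodamine 101. Nuclear morphology scored by fluorescence microscopy.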

[18] = tested on: HL-60; test: Induction of apoptosis in Homo sapiens (human) HL60 cells assessed as concentrated chromatin at 8 uM after 48 hr by DAPI/sulforhodamine 101-stainihng based fluorescence micrscopic analysis; assay type: functional, cell-based; procedure, shortened: as §4
[19] = tested on: K562; test: Induction of cell cycle arrest in Homo sapiens (human) K562 cells assessed as G1 phase cells at 20 uM after 48 hr by PI-staining based flow cytometric analysis (reference value: 37.6 +/- 3.2 %); assay type: functional; procedure, shortened: as §1
[20] = tested on: K562; test: Induction of cell cycle arrest in Homo sapiens (human) K562 cells assessed as G2/M phase cells at 20 uM after 48 hr by PI-staining based flow cytometric analysis (reference value: 19.1 +/- 3.9%); assay type: functional; procedure, shortened: as §1
[21] = tested on: K562; test: Induction of cell cycle arrest in Homo sapiens (human) K562 cells assessed as S phase cells at 20 uM after 48 hr by PI-staining based flow cytometric analysis (reference value: 43.3 +/- 3.4%); assay type: functional; procedure, shortened: as §1
[22] = tested on: K562; test: Induction of apoptosis in Homo sapiens (human) K562 cells assessed as PARP cleavage at 10 uM after 48 hr by FITC conjugated antiPARP-staining based flow cytometric analysis; assay type: functional, cell-based; procedure, shortened: as §3

SMILES	Activity [1]	Activity [2]	Activity [3]	Activity [4]	Activity [5]	Activity [6]	Activity [7] [%]	Activity [8] [%]	Activity [9]	Activity [10]	Activity [11]	Activity [12]	further results
Br.CCNC(=N)SCc1c(Br)c(Br)c(Br)c(Br)c1Br	Dose-dependent effect	Dose-dependent effect	Dose-dependent effect	Dose-dependent effect	Dose-dependent effect	Dose-dependent effect	62.2	30.1	Dose-dependent effect	Dose-dependent effect	tde	tde	
Br.C/N=C(/NC)SCc1c(Br)c(Br)c(Br)c(Br)c1Br	Dose-dependent effect	Dose-dependent effect	Dose-dependent effect	Dose-dependent effect	Dose-dependent effect	Dose-dependent effect	77.7	93.1	Dose-dependent effect	Dose-dependent effect	tde	tde	Activity [13]: 9%; Activity [14]: 35.5%; Activity [15]: 55.5%; Activity [16]: Active; Activity [17]: Active; Activity [18]: Active; Activity [19]: 55%; Activity [20]: 2.5%; Activity [21]: 42.5%
Br.CNC(=N)SCc1c(Br)c(Br)c(Br)c(Br)c1Br	Dose-dependent effect	Dose-dependent effect	Dose-dependent effect	Dose-dependent effect	Dose-dependent effect	Dose-dependent effect	81.8	24.4	Dose-dependent effect	Dose-dependent effect	tde	tde	Activity [22]: Active
Br.N=C(N)SCc1c(Br)c(Br)c(Br)c(Br)c1Br	Dose-dependent effect	Dose-dependent effect	Dose-dependent effect	Dose-dependent effect	Dose-dependent effect	Dose-dependent effect	63.8	21.9	Dose-dependent effect	Dose-dependent effect	tde	tde	
Br.C=CCNC(=N)SCc1c(Br)c(Br)c(Br)c(Br)c1Br	Dose-dependent effect	Dose-dependent effect	Dose-dependent effect	Dose-dependent effect	Dose-dependent effect	Dose-dependent effect	60	12.8	Dose-dependent effect	Dose-dependent effect	tde	tde	
